Values after ≈ are worked out from the molar mass of the structure shown. Active and inactive are the calls of the source. The rule behind the calls is not given here.
Key:
[1] = test system: Proteus vulgaris; test: Antimicrobial activity against Proteus vulgaris MTCC 1771 assessed as absence of visible growth after 48 to 72 hrs; type: functional
[2] = test system: Staphylococcus aureus; test: Antimicrobial activity against Staphylococcus aureus MTCC 96 assessed as absence of visible growth after 48 to 72 hrs; type: functional
[3] = test system: Klebsiella pneumoniae; test: Antimicrobial activity against Klebsiella pneumonia MTCC 109 assessed as absence of visible growth after 48 to 72 hrs; type: functional
[4] = test system: Staphylococcus aureus; test: Antimicrobial activity against methicillin-resistant Staphylococcus aureus assessed as absence of visible growth after 48 to 72 hrs; type: functional
Procedure, shortened: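 Broth two-fold serial dilution in 96-well plates, 1000 to 7.81 µg/mL, compound dissolved in DMSO (2%). Inoculum grown in Mueller Hinton broth 24 h at 37°C. Streptomycin positive control. 5 µl of tested broth plated on MHA; MIC is the lowest concentration inhibiting visible growth on agar.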

[5] = test system: Klebsiella pneumoniae; test: Antimicrobial activity against Klebsiella pneumonia MTCC 109 assessed as zone of inhibition at 1 mg/disc after 24 hrs incubation by disc diffusion assay; type: functional
Procedure, shortened: (§1)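 Inocula grown in Mueller Hinton broth for 24 h at 37 °C and swabbed onto Mueller Hinton agar. Discs carried 1 mg compound each and stood 30 min at room temperature before 24 h incubation at 37 °C. Solvent as negative control. Inhibition zones recorded in mm; experiment done twice.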

[6] = test system: Staphylococcus epidermidis; test: Antimicrobial activity against Staphylococcus epidermidis MTCC 3615 assessed as zone of inhibition at 1 mg/disc after 24 hrs incubation by disc diffusion assay; type: functional; procedure, shortened: as §1
[7] = test system: Proteus vulgaris; test: Antimicrobial activity against Proteus vulgaris MTCC 1771 assessed as zone of inhibition at 1 mg/disc after 24 hrs incubation by disc diffusion assay; type: functional; procedure, shortened: as §1
[8] = test system: Staphylococcus aureus; test: Antimicrobial activity against Staphylococcus aureus MTCC 96 assessed as zone of inhibition at 1 mg/disc after 24 hrs incubation by disc diffusion assay; type: functional; procedure, shortened: as §1
[9] = test system: Shigella flexneri; test: Antimicrobial activity against Shigella flexneri MTCC 1457 assessed as absence of visible growth after 48 to 72 hrs; type: functional
[10] = test system: Staphylococcus epidermidis; test: Antimicrobial activity against Staphylococcus epidermidis MTCC 3615 assessed as absence of visible growth after 24 hrs
[11] = test system: Salmonella typhimurium; test: Antimicrobial activity against Salmonella typhimurium MTCC 1251 assessed as absence of visible growth after 48 to 72 hrs; type: functional, Salmonella enterica subsp. enterica serovar Typhimurium; details: Salmonella enterica
[12] = test system: Shigella flexneri; test: Antimicrobial activity against Shigella flexneri MTCC 1457 assessed as zone of inhibition at 1 mg/disc after 24 hrs incubation by disc diffusion assay; type: functional; procedure, shortened: as §1
[13] = test system: Klebsiella aerogenes; test: Antimicrobial activity against Enterobacter aerogenes MTCC 111 assessed as zone of inhibition at 1 mg/disc after 24 hrs incubation by disc diffusion assay; type: functional; procedure, shortened: as §1
[14] = test system: Klebsiella aerogenes; test: Antimicrobial activity against Enterobacter aerogenes MTCC 111 assessed as absence of visible growth after 48 to 72 hrs; type: functional
[15] = test system: Salmonella typhimurium; test: Antimicrobial activity against Salmonella typhimurium MTCC 1251 assessed as zone of inhibition at 1 mg/disc after 24 hrs incubation by disc diffusion assay; type: functional, Salmonella enterica subsp. enterica serovar Typhimurium; procedure, shortened: as §1
[16] = test system: Candida albicans; test: Antifungal activity against Candida albicans MTCC 227 assessed as zone of inhibition at 1 mg/disc after 48 hrs incubation by disc diffusion assay; type: functional
Procedure, shortened: (§2)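 Disc diffusion on Mueller Hinton agar with swabbed cultures, 1 mg compound per disc. Discs stood 30 min at room temperature for diffusion, then plates incubated 48 h at 28 °C. Solvent as negative control. Yeast pre-grown in Sabouraud dextrose broth at 28 °C for 48-72 h; filamentous fungal spores came from SDA slants grown 10 days at 28 °C. Zone diameters in mm; run twice.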

[17] = test system: Micrococcus luteus; test: Antimicrobial activity against Micrococcus luteus MTCC 106 assessed as zone of inhibition at 1 mg/disc after 24 hrs incubation by disc diffusion assay; type: functional; procedure, shortened: as §1
[18] = test system: Malassezia pachydermatis; test: Antifungal activity against Malassezia pachydermatis assessed as zone of inhibition at 1 mg/disc after 48 hrs incubation by disc diffusion assay; type: functional; procedure, shortened: as §2
[19] = test system: Staphylococcus aureus; test: Antimicrobial activity against methicillin-resistant Staphylococcus aureus assessed as zone of inhibition at 1 mg/disc after 24 hrs incubation by disc diffusion assay; type: functional
Procedure, shortened: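 Inoculum grown in Mueller Hinton broth 24 h at 37°C, swabbed onto Mueller Hinton agar and dried 10 min. Discs loaded at 1 mg/disc, then 30 min at room temperature for diffusion. Plates incubated 24 h at 37°C. Solvent negative control; streptomycin positive control. Zone of inhibition read in mm; experiment done twice.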

[20] = test system: Micrococcus luteus; test: Antimicrobial activity against Micrococcus luteus MTCC 106 assessed as absence of visible growth after 48 to 72 hrs; type: functional
[21] = test system: Staphylococcus epidermidis; test: Antimicrobial activity against Staphylococcus epidermidis MTCC 3615 assessed as absence of visible growth after 48 to 72 hrs; type: functional
[22] = test system: Shigella flexneri; test: Antimicrobial activity against Shigella flexneri MTCC 1457 assessed as absence of visible growth after 24 hrs
[23] = test system: Klebsiella pneumoniae; test: Antimicrobial activity against Klebsiella pneumonia MTCC 109 assessed as absence of visible growth after 24 hrs

Compound | MIC [1] [µg/mL] | MIC [2] [µg/mL] | MIC [4] [µg/mL] | inhibition zone (IZ) [5] [mm] | inhibition zone (IZ) [6] [mm] | inhibition zone (IZ) [7] [mm] | inhibition zone (IZ) [8] [mm] | MIC [10] [µg/mL] | MIC [11] [µg/mL] | inhibition zone (IZ) [12] [mm] | inhibition zone (IZ) [13] [mm] | MIC [14] [µg/mL] | inhibition zone (IZ) [15] [mm] | inhibition zone (IZ) [16] [mm] | inhibition zone (IZ) [17] [mm] | inhibition zone (IZ) [18] [mm] | inhibition zone (IZ) [19] [mm] | MIC [20] [µg/mL] | MIC [22] [µg/mL] | MIC [23] [µg/mL] | also measured
Cc1ccc([C@H]2[C@@H]3CCCC=C3C(C#N)=C(N)C23C(=O)c2ccccc2C3=O)cc1 (relative stereo) | 500 (≈ 1270 µM) | 250 (≈ 634 µM) | 250 (≈ 634 µM) | 15 | 10 | 10 | 10 | 500 (≈ 1270 µM) | 250 (≈ 634 µM) | 8 | 13 | 250 (≈ 634 µM) | 14 | 10 | 9 | 11 | 11 | 1000 (≈ 2540 µM) |  |  | MIC [3]: 250 µg/mL (≈ 634 µM); MIC [9]: 1000 µg/mL (≈ 2540 µM)
CN[C@@H]1[C@H](O[C@H]2[C@H](O[C@H]3[C@H](O)[C@@H](O)[C@H](N=C(N)N)[C@@H](O)[C@@H]3N=C(N)N)O[C@@H](C)[C@]2(O)C=O)O[C@@H](CO)[C@H](O)[C@H]1O [STREPTOMYCIN] | 6.25 (≈ 10.7 µM) | 6.25 (≈ 10.7 µM) | 6.25 (≈ 10.7 µM) | 20 | 26 | 30 | 14 |  | 30 (≈ 51.6 µM) | 30 | 22 | 25 (≈ 43 µM) | 18 |  | 26 |  | 30 | 6.25 (≈ 10.7 µM) | 6.25 (≈ 10.7 µM) |  | MIC [3]: 6.25 µg/mL (≈ 10.7 µM); MIC [21]: 6.25 µg/mL (≈ 10.7 µM)
N#CC1=C(N)C2(C(=O)c3ccccc3C2=O)[C@@H](c2ccccc2F)[C@@H]2CCC=C12 (relative stereo) | 250 (≈ 650 µM) | 250 (≈ 650 µM) | 125 (≈ 325 µM) | 15 | 17 | 14 | 14 | 125 (≈ 325 µM) | 250 (≈ 650 µM) | 10 | 15 | 250 (≈ 650 µM) | 12 |  | 12 |  | 16 | 250 (≈ 650 µM) | 250 (≈ 650 µM) | 250 (≈ 650 µM) | inhibition [16]: inactive; inhibition [18]: inactive
COc1ccc([C@H]2[C@@H]3CCCC=C3C(C#N)=C(N)C23C(=O)CCCC3=O)cc1 (relative stereo) | 125 (≈ 332 µM) | 250 (≈ 664 µM) | 250 (≈ 664 µM) | 16 | 13 | 17 | 14 |  | 250 (≈ 664 µM) | 19 | 14 | 250 (≈ 664 µM) | 11 | 10 | 21 | 9 | 15 | 250 (≈ 664 µM) | 125 (≈ 332 µM) |  | MIC [3]: 125 µg/mL (≈ 332 µM); MIC [21]: 250 µg/mL (≈ 664 µM)
Cc1ccc([C@H]2[C@@H]3CCC=C3C(C#N)=C(N)C23C(=O)c2ccccc2C3=O)cc1 (relative stereo) | 125 (≈ 329 µM) | 125 (≈ 329 µM) | 250 (≈ 657 µM) | 15 | 14 | 16 | 17 | 250 (≈ 657 µM) | 500 (≈ 1310 µM) | 13 | 15 | 250 (≈ 657 µM) | 10 | 10 | 12 | 13 | 12 | 250 (≈ 657 µM) |  |  | MIC [3]: 250 µg/mL (≈ 657 µM); MIC [9]: 250 µg/mL (≈ 657 µM)
Cc1ccc([C@H]2[C@@H]3CCCC=C3C(C#N)=C(N)[C@]23C(=O)Nc2ccccc23)cc1 | 250 (≈ 655 µM) | 250 (≈ 655 µM) | 1000 (≈ 2620 µM) | 10 | 12 | 12 | 11 | 250 (≈ 655 µM) | 1000 (≈ 2620 µM) | 9 | 13 | 250 (≈ 655 µM) | 9 | 8 | 8 | 10 | 9 | 1000 (≈ 2620 µM) | 1000 (≈ 2620 µM) | 500 (≈ 1310 µM) | 
Cc1ccc([C@H]2[C@@H]3CCCCC=C3C(C#N)=C(N)[C@]23C(=O)Nc2ccccc23)cc1 | 250 (≈ 632 µM) | 250 (≈ 632 µM) | 250 (≈ 632 µM) | 12 | 14 | 12 | 13 | 250 (≈ 632 µM) | 125 (≈ 316 µM) | 11 | 12 | 250 (≈ 632 µM) | 16 | 9 | 13 | 8 | 15 | 250 (≈ 632 µM) | 250 (≈ 632 µM) | 250 (≈ 632 µM) | 
N#CC1=C(N)[C@]2(C(=O)Nc3ccccc32)[C@@H](c2ccc(Br)cc2)[C@@H]2CCCC=C12 | 1000 (≈ 2240 µM) | 250 (≈ 560 µM) | 250 (≈ 560 µM) | 10 | 10 | 9 | 12 |  | 250 (≈ 560 µM) | 8 | 15 | 250 (≈ 560 µM) | 11 | 10 | 8 | 10 | 12 | 1000 (≈ 2240 µM) | 1000 (≈ 2240 µM) | 500 (≈ 1120 µM) | MIC [21]: 500 µg/mL (≈ 1120 µM)
N#CC1=C(N)C2(C(=O)c3ccccc3C2=O)[C@@H](c2ccoc2)[C@@H]2CCCC=C12 (relative stereo) | 250 (≈ 675 µM) | 250 (≈ 675 µM) | 250 (≈ 675 µM) | 12 | 12 | 15 | 14 | 250 (≈ 675 µM) | 500 (≈ 1350 µM) | 14 | 15 | 250 (≈ 675 µM) | 10 | 13 | 18 | 12 | 13 | 125 (≈ 337 µM) | 250 (≈ 675 µM) | 250 (≈ 675 µM) | 
